Common to all, as to format: cell-based
In one assay the target is human GPR68 (Homo sapiens, UniProt Q15743). The assay can be described thus: GloSensor cAMP assay, proton-mediated Gs-cAMP production at human GPR68. The settings on record: for Log (α): affinity cooperativity; for Log (α) / Log (β): human GPR68, HEK293T, Gs-cAMP; for Log (α) / −Log (KB) / Log (αβ/KB) / Log (β): mean ± SEM; for −Log (KB): allosteric binding affinity from functional assay; for Log (αβ/KB): allosteric index; for Δ: difference of Log(αβ/KB) from that of 1; for Log (β): efficacy cooperativity. An outline of the steps:
(§1)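 HEK293T cells were transiently transfected with receptor and GloSensor cAMP plasmids, overnight (16–20 h). Cells were plated on poly-L-Lys in DMEM + 1% dFBS for 6–24 h, then loaded with 3.5 mM luciferin (HBSS, 20 mM TAPS, pH 8.40) for 1 h at 37 °C. Drug was applied in Ca/Mg-free HBSS pH buffers (MES 5.60–6.70, HEPES 6.80–8.20, TAPS 8.30–8.60) with 10 μM Ro 20-1724. Luminescence was read at 20–30 min.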

The next assay deals with GPR65 (Homo sapiens, UniProt Q8IYL9). As to the kind of experiment: GloSensor cAMP assay at GPR65. The settings on record: proton concentration-response with increasing modulator. Summed up:
as §1

The target of the next assay is GPR4 (Homo sapiens, UniProt P46093). The assay can be described thus: GloSensor cAMP assay at GPR4. As to conditions: proton concentration-response with increasing modulator. An outline of the steps:
as §1

The test system of assay [1] is human GPCRome (318 GPCRs). The assay can be described thus: PRESTO-Tango GPCRome off-target agonist screen. As to conditions: 1 μM. An outline of the steps:
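HTLA cells were plated in DMEM + 2% dFBS overnight, then transfected overnight with receptor Tango constructs (15 ng/well) by in-plate PEI. Test compound was added without medium change and left overnight. Bright-Glo luminescence was read after 20 min at room temperature and expressed as fold of basal, using quadruplicate basal and sample wells. Controls were D2 with 100 nM quinpirole and untransfected cells.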

The target of another assay is A2A receptors (Homo sapiens, UniProt P29274). As to the kind of experiment: Functional assay at A2A receptors.
Another assay addresses mouse GPR68 (Mus musculus, UniProt Q8BFQ3). The assay can be described thus: GloSensor cAMP assay at mouse GPR68. An outline of the steps: as §1

SMILES strings stand for the structures. pEC50: −log10 of the molar value.

Sequence of mouse GPR68 (Q8BFQ3 whole entry): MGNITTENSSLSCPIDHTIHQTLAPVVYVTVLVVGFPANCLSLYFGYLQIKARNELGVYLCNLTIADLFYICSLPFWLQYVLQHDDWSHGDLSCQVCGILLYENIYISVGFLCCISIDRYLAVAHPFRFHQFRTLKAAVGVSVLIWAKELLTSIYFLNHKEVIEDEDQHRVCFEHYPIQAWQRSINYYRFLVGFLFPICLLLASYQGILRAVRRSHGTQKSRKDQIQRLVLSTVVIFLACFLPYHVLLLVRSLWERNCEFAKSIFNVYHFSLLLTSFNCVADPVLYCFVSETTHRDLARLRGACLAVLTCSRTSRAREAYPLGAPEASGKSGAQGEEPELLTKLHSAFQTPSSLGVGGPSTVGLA
Sequence of human GPR68 (Q15743 whole entry): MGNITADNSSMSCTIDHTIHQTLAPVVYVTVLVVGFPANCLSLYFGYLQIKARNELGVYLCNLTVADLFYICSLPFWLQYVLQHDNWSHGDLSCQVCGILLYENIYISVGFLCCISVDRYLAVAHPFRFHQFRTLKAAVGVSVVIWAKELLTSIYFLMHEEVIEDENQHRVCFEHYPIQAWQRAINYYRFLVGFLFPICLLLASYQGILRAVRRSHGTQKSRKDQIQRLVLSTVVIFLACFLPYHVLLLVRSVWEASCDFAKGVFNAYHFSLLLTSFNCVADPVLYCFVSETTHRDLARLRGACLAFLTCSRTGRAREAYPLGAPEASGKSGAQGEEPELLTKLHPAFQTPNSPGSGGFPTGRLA
Sequence of GPR4 (P46093 whole entry): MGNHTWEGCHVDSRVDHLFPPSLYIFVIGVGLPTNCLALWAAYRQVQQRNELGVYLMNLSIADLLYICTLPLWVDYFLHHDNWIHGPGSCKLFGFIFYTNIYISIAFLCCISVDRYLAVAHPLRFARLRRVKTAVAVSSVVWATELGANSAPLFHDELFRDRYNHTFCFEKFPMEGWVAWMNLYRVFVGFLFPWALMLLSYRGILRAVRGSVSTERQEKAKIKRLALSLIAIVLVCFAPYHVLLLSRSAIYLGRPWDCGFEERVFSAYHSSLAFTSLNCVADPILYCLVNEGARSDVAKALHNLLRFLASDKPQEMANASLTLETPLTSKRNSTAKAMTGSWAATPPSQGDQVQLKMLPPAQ
Sequence of GPR65 (Q8IYL9 whole entry): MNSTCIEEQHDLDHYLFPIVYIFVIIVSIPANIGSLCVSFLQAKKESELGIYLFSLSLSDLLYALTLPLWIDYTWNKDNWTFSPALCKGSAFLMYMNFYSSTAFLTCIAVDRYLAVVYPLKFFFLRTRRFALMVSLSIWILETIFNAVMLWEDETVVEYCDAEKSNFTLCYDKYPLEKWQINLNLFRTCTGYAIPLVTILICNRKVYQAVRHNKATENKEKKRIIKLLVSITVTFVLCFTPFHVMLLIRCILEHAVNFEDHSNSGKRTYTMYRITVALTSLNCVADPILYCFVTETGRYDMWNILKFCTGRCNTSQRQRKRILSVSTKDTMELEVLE
Sequence of A2A receptors (P29274 whole entry): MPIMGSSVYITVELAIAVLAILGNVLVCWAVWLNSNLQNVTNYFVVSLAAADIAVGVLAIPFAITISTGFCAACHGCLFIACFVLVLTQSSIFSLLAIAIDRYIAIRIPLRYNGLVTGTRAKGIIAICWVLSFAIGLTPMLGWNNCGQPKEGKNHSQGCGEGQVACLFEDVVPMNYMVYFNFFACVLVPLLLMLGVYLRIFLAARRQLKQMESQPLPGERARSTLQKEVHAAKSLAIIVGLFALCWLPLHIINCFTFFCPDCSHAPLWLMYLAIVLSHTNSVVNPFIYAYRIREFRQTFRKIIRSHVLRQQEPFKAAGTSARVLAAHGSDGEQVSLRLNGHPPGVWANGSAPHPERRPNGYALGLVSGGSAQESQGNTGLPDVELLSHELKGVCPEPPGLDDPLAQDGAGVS

Regarding `Nc1nc(NCc2ccccc2)nc(-c2cccc(CO)c2)n1` [Compound 20], on human GPR68, the “Log (α)” value is listed as “Inactive” and the “Log (β)” value was “Inactive”. Moreover, at human GPR68 (human GPR68), the “−Log (KB)” value was “Inactive”, the “Log (αβ/KB)” value was “Inactive” and the Δ result is recorded as “Inactive”. Further, on human GPR68 (inactive analogues), the “PAM activity at GPR68” value is on record as “do not show PAM activity”. The “PAM activity at GPR65” value on GPR65 is “do not show PAM activity”. The “PAM activity at GPR4” value on GPR4 was “do not show PAM activity”.
Consider `COc1ccc(CO)c(-c2nc(N)nc(NCc3ccccc3)n2)c1` [Compound 31, (2-(4-Amino-6-(benzylamino)-1,3,5-triazin-2-yl)-4-methoxyphenyl)methanol], for which, at human GPR68, the Kb was 102 µM. Besides, the Δ at human GPR68 (human GPR68) is recorded as −0.54.
In turn, `Nc1nc(NCCc2ccccc2)nc(-c2c(F)cccc2CO)n1` [Compound 72, (2-(4-Amino-6-(phenethylamino)-1,3,5-triazin-2-yl)-3-fluorophenyl)methanol] gave a Kb on human GPR68 of 9.12 µM. Also, at human GPR68 (human GPR68), the Δ was 0.82.
On the same counts, the results for `Cc1cccc(CNc2nc(N)nc(-c3c(F)cccc3CO)n2)c1` [Compound 69, (2-(4-Amino-6-((3-methylbenzyl)amino)-1,3,5-triazin-2-yl)-3-fluorophenyl)methanol] are 36.3 µM and 0.11.
`Nc1nc(NCCc2ccccc2)nc(-c2ccccc2CO)n1` [Compound 61] had a Kb at human GPR68 of 31.6 µM. This molecule also yielded a Δ at human GPR68 (human GPR68) of 0.31.
With `Nc1nc(NCCCCc2ccc(Oc3ccccc3)cc2)nc(-c2ccccc2CO)n1` [Compound 66, (2-(4-Amino-6-((4-(4-phenoxyphenyl)butyl)amino)-1,3,5-triazin-2-yl)phenyl)methanol], the Kb at human GPR68 was 15.5 µM. Also, the Δ at human GPR68 (human GPR68) is recorded as 0.62.
In the same order, the values of `Nc1nc(NCc2ccc(Oc3ccccc3)cc2)nc(-c2ccccc2CO)n1` [Compound 59, (2-(4-Amino-6-((4-phenoxybenzyl)amino)-1,3,5-triazin-2-yl)-phenyl)methanol] are 6.46 µM and 0.83.
For the molecule `Cc1ccccc1-c1nc(N)nc(NCc2ccccc2)n1` [Compound 14, N^2-Benzyl-6-(o-tolyl)-1,3,5-triazine-2,4-diamine], on human GPR68, the “Log (α)” value is on record as “Weak PAM” and the “Log (β)” value is “Weak PAM”. Moreover, at human GPR68 (human GPR68), the “−Log (KB)” value is given as “Weak PAM”, the “Log (αβ/KB)” value is on record as “Weak PAM” and the Δ entry is on record as “Weak PAM”.
On human GPR68, `Nc1nc(NCCc2ccc(Oc3ccccc3)cc2)nc(-c2cc(Cl)ccc2CO)n1` [Compound 81, (2-(4-Amino-6-((4-phenoxyphenethyl)amino)-1,3,5-triazin-2-yl)-4-chlorophenyl)methanol] showed a Kb of 25.7 µM. Besides, at human GPR68 (human GPR68), the Δ came to 0.56.
In turn, `COc1ccccc1CNc1nc(N)nc(-c2ccccc2CO)n1` [Compound 53, (2-(4-Amino-6-((2-methoxybenzyl)amino)-1,3,5-triazin-2-yl)-phenyl)methanol] had a Kb on human GPR68 of 102 µM. The molecule also yielded a Δ at human GPR68 (human GPR68) of −0.28.
For `Nc1nc(NCCCCc2ccccc2)nc(-c2c(F)cccc2CO)n1` [Compound 74, (2-(4-Amino-6-((4-phenylbutyl)amino)-1,3,5-triazin-2-yl)-3-fluorophenyl)methanol], the Kb on human GPR68 was 91.2 µM. Further, the Δ on human GPR68 (human GPR68) came to 0.03.
In the same order, the values of `Nc1nc(NCCc2ccc(Oc3ccccc3)cc2)nc(-c2ccccc2CO)n1` [Compound 64, (2-(4-Amino-6-((4-phenoxyphenethyl)amino)-1,3,5-triazin-2-yl)-phenyl)methanol] are 10 µM and 0.59.
Regarding `Nc1nc(NCc2ccc(OC3CC3)cc2)nc(-c2ccccc2CO)n1` [Compound 58, (2-(4-Amino-6-((4-cyclopropoxybenzyl)amino)-1,3,5-triazin-2-yl)phenyl)methanol], the Kb on human GPR68 is 8.51 µM. Further, on human GPR68 (human GPR68), the Δ stood at 0.46.
In the case of `Nc1nc(NCc2ccc(Cl)cc2)nc(-c2ccccc2CO)n1` [Compound 46, (2-(4-Amino-6-((4-chlorobenzyl)amino)-1,3,5-triazin-2-yl)-phenyl)methanol], in assay [1], the “off-target agonist activity at human GPCRome” value is “no agonist activity”. The molecule further showed a Kb at human GPR68 of 6.03 µM. In addition, at human GPR68 (human GPR68), the Δ was 0.80 and the “fold increased allosteric activity (log(αβ/KB)) compared to 1” value is listed as 6 fold. The “PAM activity at GPR65” value at GPR65 is listed as “no effect or weak activity only at high concentrations”. At A2A receptors, the negative logarithm of the EC50 (pEC50) is 5.77 and the “agonist activity at A2A receptors” value is reported as “no agonist activity”. On GPR4, the “PAM activity at GPR4” value is “no effect or weak activity only at high concentrations”. On mouse GPR68, this molecule gave a Kb of 50.1 µM. In addition, at mouse GPR68 (difference of Log(αβ/KB) at mouse GPR68 from the corresponding values at human GPR68), the Δ is on record as −0.43.
In the case of `Nc1nc(NCCCCc2ccccc2)nc(-c2ccccc2CO)n1` [Compound 63], the figures for the Kb on human GPR68 and at mouse GPR68 were 3.02 µM and 12.3 µM, respectively. Moreover, the Δ on human GPR68 (human GPR68) is reported as 1.04.
`Nc1nc(NCc2ccccc2)nc(-c2ccc(Cl)cc2CO)n1` [Compound 26, (2-(4-Amino-6-(benzylamino)-1,3,5-triazin-2-yl)-5-chlorophenyl)methanol]: the Kb at human GPR68 is 17.4 µM. For the same molecule, the Δ on human GPR68 (human GPR68) is reported as 0.56.
In the same order, the values of `Nc1nc(Nc2ccccc2)nc(-c2ccccc2CO)n1` [Compound 60, (2-(4-Amino-6-(phenylamino)-1,3,5-triazin-2-yl)phenyl)-methanol] are 120 µM and −0.27.
For the molecule `Nc1nc(NCc2ccc(Oc3ccccc3)cc2)nc(-c2cc(Cl)ccc2CO)n1` [Compound 80, (2-(4-Amino-6-((4-phenoxybenzyl)amino)-1,3,5-triazin-2-yl)-4-chlorophenyl)methanol], the Kb on human GPR68 is 20 µM. The Δ on human GPR68 (human GPR68) was 0.47.
On human GPR68, `Nc1nc(NCc2ccccc2F)nc(-c2c(F)cccc2CO)n1` [Compound 67, (2-(4-Amino-6-((2-fluorobenzyl)amino)-1,3,5-triazin-2-yl)-3-fluorophenyl)methanol] gave a Kb of 60.3 µM.
`Nc1nc(NCCCc2ccc(Oc3ccccc3)cc2)nc(-c2ccccc2CO)n1` [Compound 65, (2-(4-Amino-6-((3-(4-phenoxyphenyl)propyl)amino)-1,3,5-triazin-2-yl)phenyl)methanol] had a Kb at human GPR68 of 21.4 µM. In addition, the Δ at human GPR68 (human GPR68) was determined as 0.53.
With `CCNc1nc(NCc2ccccc2)nc(-c2ccccc2CO)n1` [Compound 6, (2-(4-(Benzylamino)-6-(ethylamino)-1,3,5-triazin-2-yl)phenyl)-methanol], the Kb on human GPR68 is 23.4 µM. Moreover, the Δ on human GPR68 (human GPR68) was 0.03.
In the same order, the values of `Nc1nc(NCc2ccccc2)nc(-c2cccc(F)c2CO)n1` [Compound 22, (2-(4-Amino-6-(benzylamino)-1,3,5-triazin-2-yl)-6-fluorophenyl)-methanol] are 97.7 µM and −0.45.
In the case of `CC(O)c1ccccc1-c1nc(N)nc(NCc2ccccc2)n1` (stereo not drawn) [Compound 16, 1-(2-(4-Amino-6-(benzylamino)-1,3,5-triazin-2-yl)phenyl)ethan-1-ol], at human GPR68, the “Log (α)” value is reported as “Weak PAM” and the “Log (β)” value was “Weak PAM”. Also, at human GPR68 (human GPR68), the “−Log (KB)” value was “Weak PAM”, the “Log (αβ/KB)” value is “Weak PAM” and the Δ result is “Weak PAM”.
Molecule `CC(C)Oc1ccc(-c2nc(N)nc(NCc3ccccc3)n2)c(CO)c1` [Compound 38, (2-(4-Amino-6-(benzylamino)-1,3,5-triazin-2-yl)-5-isopropoxyphenyl)methanol] showed a Kb at human GPR68 of 12.3 µM. Also, the Δ at human GPR68 (human GPR68) was 0.43.
In the same order, the values of `Nc1nc(NCc2cccc(Cl)c2)nc(-c2ccccc2CO)n1` [Compound 45, (2-(4-Amino-6-((3-chlorobenzyl)amino)-1,3,5-triazin-2-yl)-phenyl)methanol] are 10.7 µM and 0.59.
As to `COc1cccc(CO)c1-c1nc(N)nc(NCc2ccccc2)n1` [Compound 32, (2-(4-Amino-6-(benzylamino)-1,3,5-triazin-2-yl)-3-methoxyphenyl)methanol], at human GPR68, the “Log (α)” value is “Weak PAM” and the “Log (β)” value was “Weak PAM”. Also, at human GPR68 (human GPR68), the “−Log (KB)” value is on record as “Weak PAM”, the “Log (αβ/KB)” value is “Weak PAM” and the Δ entry is “Weak PAM”.

The record behind these values is PMC6923801 (Journal of medicinal chemistry, 2019).
